STAT3 inh: inhibitors of IL-6 induced STAT3 signaling; U3A cells, IL-6 STAT3-luciferase reporter, luminescence; host cell line lacks STAT1; inhibition, % at 5.5 µM; 0.89% of 190,000 active;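 active = inhibition above the mean inhibition across all screened compounds plus 3 SD, cut at about 44% in these data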;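 note: 0% = DMSO only wells and 100% = 100 µM nifuroxazide control wells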
MT stabilizer: microtubule stabilization, imaging screen; HeLa tubulin immunostaining HCS, 24 h; share of cells brighter than vehicle mean+2SD; % tubulin-high responders, % at 10 µM; 0.83% of 200,000 active; AID 2205;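 active = plate Z-score above 3 for both tubulin-high and condensed-nucleus cell shares, with cell loss under 80%, at 10 µM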;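 note: anti alpha tubulin signal scored within the nucleus-defined area of each cell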
b-catenin transl: alters nuclear translocation of beta-catenin in HeLa cells; immunofluorescence imaging; nuclear translocation activity, % at 5 µM; 0.3% of 190,000 active;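 active = nuclear translocation activity above 50% at 5 µM, with a well cell count of 50 or more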;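 note: per-cell ratio of nuclear to cytoplasmic median beta-catenin stain intensity; plate controls were DMSO negative control for no effect and GSK-3 inhibitor IX positive control for full effect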
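Test system: human HeLa cells, native beta-catenin. Compound dosing: 5 µM primary single dose, 0.1% DMSO, 0.02–20 µM confirmation series. Incubation: compound exposure 24 h at 37°C. Detection: beta-catenin immunostaining with DAPI counterstain, 20x imaging, 6 fields/well. Read-out basis: Nuclear/cytoplasmic beta-catenin signal ratio, % activation.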
STAT3 act: STAT3 signaling activation. U3A cells, IL-6 STAT3-luciferase reporter, luminescence; 100% = signal with IL-6 EC80 alone. activation (% of control), % at 5.6 µM. 0.91% of 190,000 active. AID 871;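 active = activation above the screen-wide mean of compound activation plus 3 SD, cut at about 130% in these data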;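 note: 0% = background luminescence of wells with medium and substrate only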
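Material: human U3A cells carrying STAT3-luciferase construct. Measured by: reporter luminescence signal. Timing: compound 1 h, then IL-6 6 h at 37 °C.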
STAT1 blocker: STAT1 signaling inhibition. NIH 3T3 STAT1-luciferase reporter, IFN-gamma, luminescence. inhibition, % at 5.5 µM. 0.35% of 200,000 active;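 active = inhibition above a set limit, the mean inhibition across all tested compounds plus 3 SD, cut at about 34% in these data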;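 note: 0% = IFN-gamma with DMSO and 100% = IFN-gamma with 300 µM nifuroxazide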
Starred values were filed as active, the others as inactive; . = no result given. Most compounds without a hit are left out; they make up all but 2.4% or so of the library.

SMILES | STAT3 inh | MT stabilizer | b-catenin transl | STAT3 act | STAT1 blocker
CCOC(=O)COc1cccc2c(=O)n(CC(N)=O)ccc12 | . | . | 1 | . | .
O=C(CN1C(=O)NC2(CCCCC2)C1=O)Nc1ccc2c(c1)CCC2 | -34 | 2 | -1 | 134* | -22
COc1ccc(C(=O)NNC(=O)c2ccccn2)cc1 | 99* | 5 | 3 | 18 | 92*
COCCNC(=S)Nc1ccc2[nH]c(=O)[nH]c2c1 | -3 | 2 | -3 | 107 | 0
COc1ccc(CNC(=O)C/C(C)=N/NC(=O)c2cnccn2)cc1 | 5 | 2 | 1 | 101 | -6
Cn1c(CC(=O)Nc2ccc(Cl)c(Cl)c2)nnc1SCC(=O)NCc1ccccc1 | 3 | 4 | -1 | 101 | 0
O=C(N/N=C/C1CC=CCC1)c1ccc(O)cc1O (stereo unspecified) | 8 | 4 | 1 | 94 | 7
COc1nc(-c2ccccc2)nnc1-c1ccccc1 | -62 | 7 | 0 | 153* | -61
Fc1cccc(Cc2noc(CN3CCCCC3CCc3ccccn3)n2)c1 (stereo unspecified) | 14 | 2 | -1 | 98 | 1
CCOC(=O)c1c(C)c(C(=O)Nc2cc(OC)ccc2OC)c(C)n1CC | 12 | 25* | 3 | 95 | -10
CN(C)c1nnnn1-c1ccc(OC(F)(F)F)cc1 | 5 | 3 | -6 | 99 | -9
O=[N+]([O-])c1ccc(-c2ccc(/C=N/Nc3nc(N4CCCC4)nc(N4CCCC4)n3)o2)cc1 | 3 | 35* | -4 | 102 | 2
COc1cc(C2C3=C(CC(C)(C)CC3=O)OC3=C2C(=O)CC(C)(C)C3)cc([N+](=O)[O-])c1O | -2 | 2 | -1 | 104 | 8
CC12CCCCN1CCCc1c2[nH]c2ccccc12 (stereo unspecified) | -36 | 2 | -5 | 136* | -5
CS(=O)(=O)N1N=C(c2cccs2)CC1c1ccccc1O (stereo unspecified) | 0 | 3 | -1 | 102 | -2
COc1ccccc1/C=C/C1(C(=O)NC2CCCC2)CC(=O)N1c1ccc(F)cc1 (stereo unspecified) | 3 | 20* | 0 | 100 | 11
COc1ccc(-n2nc3cc(C)c(N)c(Br)c3n2)cc1 | -69 | 2 | -3 | 165* | -73
COc1ccccc1NC(=O)N1CCC(c2nc3cc(C)c(C)cc3[nH]2)CC1 | -18 | 18* | 40 | 118 | -8
CCOC(=O)Cc1cc(OC)c(OC)cc1Cc1cc(OC)c(OC)cc1CC(=O)OCC | 21 | 3 | -1 | 89 | 4
COc1ccc(/C=N/Nc2ccc([N+](=O)[O-])cc2)cc1Cn1cc([N+](=O)[O-])cn1 | 14 | 9 | 51* | 93 | -1
COc1ccc(CCn2c(N)c(C(=O)NCc3ccco3)c3nc4ccccc4nc32)cc1OC | 14 | 2 | -6 | 93 | -4
COC(=O)c1sccc1NC(=S)OC | . | . | -1 | . | .
COc1ccc(Nc2nnc(SCc3cn4c(C)cccc4n3)s2)cc1 | 6 | 19* | 10 | 99 | 1
Cc1c(Cc2ccc3c(c2)OCO3)sc(NC(=O)c2ccccc2)c1C(N)=O | 2 | 6 | 0 | 98 | 0
c1ccc2c(NCCCN3CCOCC3)c3ccccc3nc2c1 | -127 | 34* | 1 | 215* | -88
SMILES | STAT3 inh | MT stabilizer | b-catenin transl | STAT3 act | STAT1 blocker
CCOC(=O)c1nc(C)nc(Sc2n[nH]c(-c3ccc(C(C)(C)C)cc3)n2)c1C | . | . | -3 | . | .
CC(C)CCNC1=CC(=O)CC(c2ccccc2)C1 (stereo unspecified) | 0 | 13* | . | 102 | -9
COC(=O)c1ccccc1NC(=O)COC(=O)CSc1nnc(N)s1 | -7 | 2 | 1 | 107 | 1
CC(=O)Nc1nc2ccccc2n1Cc1ccccc1C | -34 | 2 | -1 | 134* | -27
Cc1cc(C)cc(N(CCC(=O)Nc2nnc(C3CC3)s2)S(=O)(=O)c2ccc(Cl)cc2)c1 | -2 | 19* | -2 | 99 | 7
COc1ccc2[nH]c(C(O)(Cc3cccnc3)Cc3cccnc3)cc2c1 | 5 | 2 | -1 | 98 | -1
CCc1ccc2nc(NC(=O)c3cc(C)on3)sc2c1 | 12 | 38* | 36 | 95 | -36
Cc1ccccc1Cn1nc(C)c(NC(=O)/C=C/c2cnn(C)c2)c1C | -1 | 2 | . | 102 | -2
COC(=O)c1[nH]c2c(c1C)C(=O)CC(c1cc(OC)ccc1OC)C2 (stereo unspecified) | 3 | 27* | -2 | 102 | 9
